Results from PMC3082393 (Journal of medicinal chemistry, 2011).

What was measured:
[1] = system: H460 and T29Kt1 cells; experiment: Structure-activity statements from the cell viability assay; set-up: species or system human; conditions: based on IC50 values of Table 1
[2] = system: T29 and T29Kt1 cells; experiment: Levels of compound 34 in cells after treatment; format: cell-based; conditions: 10 μM, all time points up to 5 h after treatment, normalized with protein amount
Method in brief: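 T29 and T29Kt1 cells at 80–90% confluence were given 10 μM test compound and collected by trypsin at time points up to 5 h. After a PBS wash, cells were lysed (M-PER) and homogenised, and supernatant protein was measured by BCA. Supernatant was deproteinised with 2 volumes of acetonitrile, spun at 4°C and concentrated under nitrogen. Drug was quantified by C18 HPLC (acetonitrile/water gradient, 230 nm) against an indole-methanol internal standard, then normalised to protein.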

[3] = system: phosphorylation of the CTD of RNA polymerase II; conditions: cited from earlier work
[4] = system: CDK9; conditions: ref Our previous study; cited from earlier work
[5] = system: CDK7; conditions: ref Our previous study; cited from earlier work
[6] = system: cancer cells that were highly susceptible to oncrasin-1; conditions: cancer cells highly susceptible to oncrasin-1; cited from earlier work

SMILES	Antitumor activity (structure-activity statement in words) [1]	also measured
O=Cc1cn(CCCOc2ccc(Cl)cc2)c2ccccc12 [Compound 15]	retained its activity and selectivity	–
CC(C)Cn1cc(C=O)c2ccccc21 [Compound 22]	complete or partial loss of activity	–
OCc1cn(Cc2cccc(Cl)c2)c2ccccc12 [Compound 34, 1-[(3-chlorophenyl)methyl]-1H-indole-3-methanol]	–	Level of compound in T29 cells relative to T29Kt1 cells [2]: twice
OCc1cn(Cc2ccc(Cl)cc2)c2ccc(F)cc12 [Compound 51, 1-[(4-chlorophenyl)methyl]-5-fluoro-1H-indole-3-methanol]	best potency	–
Cc1ccc(Cn2cc(CO)c3cc(F)ccc32)cc1 [Compound 55, 1-[(4-methylphenyl)methyl]-5-fluoro-1H-indole-3-methanol]	best potency	–
OCCc1cn(Cc2ccc(Cl)cc2)c2ccccc12 [Compound 56, 2-[1-[(4-chlorophenyl)methyl]-1H-indole-3-]ethanol]	dramatic reduction or complete loss of activity	–
OCCCc1cn(Cc2ccccc2)c2ccccc12 [Compound 57]	dramatic reduction or complete loss of activity	–
CC(O)c1cn(Cc2ccc(Cl)cc2)c2ccccc12 (stereo not shown) [Compound 58, 1-[1-[(4-chlorophenyl)methyl]-1H-indole-3-] ethanol]	dramatic reduction or complete loss of activity	–
COCc1cn(Cc2ccc(Cl)cc2)c2ccccc12 [Compound 59, 1-[(4-chlorophenyl)methyl]-1H-indole-3-methoxymethane]	dramatic loss of activity	–
CC(=O)OCc1cn(Cc2ccc(Cl)cc2)c2ccccc12 [Compound 60, 1-[(4-chlorophenyl)methyl]-1H-indole-3-methyl acetate]	equipotent to compound 35	–
O=C(O)c1cn(Cc2ccccc2)c2ccccc12 [Compound 62]	dramatic reduction or complete loss of activity	–
O=C(O)c1cn(Cc2ccc(Cl)cc2)c2ccccc12 [Compound 63, 1-[(4-chlorophenyl)methyl]-1H-indole-3-carboxylic acid]	dramatic reduction or complete loss of activity	–
Cc1cn(Cc2ccc(Cl)cc2)c2ccccc12 [Compound 66, 1-[(4-chlorophenyl)methyl]-1H-indole-3-methane]	dramatic reduction or complete loss of activity	–
Clc1cccc(Cn2cc(Cc3cn(Cc4cccc(Cl)c4)c4ccccc34)c3ccccc32)c1 [Compound 68, bis[1-[(3-chlorophenyl)methyl]-1H-indole-3-]methane]	complete loss of antitumor activity	–
Brc1cccc(Cn2cc(Cc3cn(Cc4cccc(Br)c4)c4ccccc34)c3ccccc32)c1 [Compound 69, bis[1-[(3-bromophenyl)methyl]-1H-indole-3-]methane]	complete loss of antitumor activity	–
O=Cc1cn(Cc2ccc(Cl)cc2)c2ccccc12 [Oncrasin-1, 1-[(4-chlorophenyl)methyl]-1H-indole-3-carboxaldehyde]	–	CTD phosphorylation in sensitive cancer cell lines [3]: suppressed phosphorylation; Direct inhibitory effect on CDK9 [4]: moderate; Direct inhibitory effect on CDK7 [5]: moderate
OCc1c[nH]c2ccccc12 [indole-3-carbinol]	–	Antitumor activity [6]: did not have observable antitumor activity
